Experimental data as given in ChEMBL document CHEMBL4325827, “Bifidenone: Structure-Activity Relationship and Advanced Preclinical Candidate” (J Med Chem, 2018).

Legend:
NCI-H522 = experiment: Antitumor activity against human NCI-H522 cells xenografted in Crl:NU(NCr)-Foxn1 nu mouse assessed as tumor growth inhibition at 60 mg/kg, ip qd administered for 3 consecutive days followed by 2 days of rest for 3 cycles relative to control; format: functional; details: 48 h, read-out: TGI
Summary of the method: (§1)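 Female athymic nude mice bearing subcutaneous xenografts, started from cultured cells (NCI-H460, Calu-6, NCI-H69, LOX-IMVI) or from serially passaged tumour fragments (NCI-H522). Mice were grouped into vehicle and treatment arms at tumour volumes of about 75-200 mm3. Dosing was ip at 5-10 mL/kg in 22% ethanol, 38% PEG400, 40% 20 mM Na citrate pH 5.0. Caliper volumes were taken as (length × width2)/2. Treated and control delta weights were median tumour weight minus staging-day median.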

[1] = Drug uptake in tumor of human NCI-H460 cells xenografted in Crl:NU(NCr)-Foxn1 nu mouse at 40 mg/kg, ip measured at 3 hrs post injection by LC-MS analysis; format: ADME, organism-based, Neoplasm; details: in vivo
Summary of the method: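 Male Nu/Nu mice, some bearing NCI-H460 or LOX-IMVI xenografts, given a single ip dose at 3 mL/kg. Organic vehicle components were dissolved first, with the aqueous part added gradually. Mice were euthanized at 1 h or 3 h. Cardiac blood was taken into NaEDTA/NaF plasma separator tubes. Quantification used loratadine internal standard against a spiked blank-plasma curve. Tumours were run as duplicate ~200 mg samples homogenized in 3% SDS and extracted twice with ethyl acetate, assuming 1 g tissue = 1 mL.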

[2] = Toxicity in Crl:NU(NCr)-Foxn1 nu mouse xenografted with human Calu6 cells assessed as mortality at 60 mg/kg, ip qd administered for 3 consecutive days followed by 2 days of rest for 4 cycles; format: organism-based; details: in vivo, 48 h
Summary of the method: (§2)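 Female athymic nude mice bearing subcutaneous xenografts started from cultured human tumor cells. Mice were split into vehicle and treatment groups once tumors reached about 75-200 mm3. Dosing was ip at 5-10 mL/kg in 22% ethanol, 38% PEG400, 40% 20 mM Na citrate pH 5.0. Deaths per group were recorded alongside maximum mean bodyweight loss.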

LOX IMVI = experiment: Antitumor activity against human LOXIMVI cells xenografted in Crl:NU(NCr)-Foxn1 nu mouse assessed as tumor growth inhibition at 30 mg/kg, ip qd for 7 consecutive days relative to control; format: functional; details: read-out: TGI; summary of the method: as §1
HCT-15 = experiment: Potency index, ratio of paclitaxel IC50 to compound IC50 for taxane-resistant human HCT15 cells after 72 hrs by CellTiter 96 aqueous nonradioactive cell proliferation assay; format: functional
[3] = Toxicity in Crl:NU(NCr)-Foxn1 nu mouse xenografted with human NCI-H69 cells assessed as mortality at 70 mg/kg, ip dosed on day 1 followed by 4 days rest and subsequently dosed at 70 mg/kg, ip qd administered for 3 consecutive days followed by 2 days of rest for 2 cycles; format: organism-based; details: in vivo; summary of the method: as §2
OVCAR-4 = experiment: Antiproliferative activity against taxane-resistant human OVCAR4 cells after 72 hrs by CellTiter 96 aqueous nonradioactive cell proliferation assay; format: functional, cell-based; details: OVCAR-4, 72 h
Summary of the method: (§3)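 Antiproliferation in cultured tumour cells, at least 3 replicate wells per concentration per experiment. NCI-H460 came from ATCC. M14, NCI/ADR-RES, OVCAR-4, HCT-15, ACHN and SF-295 came from the National Cancer Institute. IC50 reported from single experiments where no SD is given.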

NCI-H460 [4] = experiment: Antiproliferative activity against human NCI-H460 cells after 72 hrs by CellTiter 96 aqueous nonradioactive cell proliferation assay; format: functional, cell-based; details: NCI-H460, 72 h; summary of the method: as §3
[5] = Toxicity in Crl:NU(NCr)-Foxn1 nu mouse xenografted with human […] cells assessed as mortality at 50 mg/kg, ip qd administered for 3 consecutive days followed by 2 days of rest for 3 cycles; format: organism-based; details: in vivo, 48 h
Summary of the method: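 Female athymic nude mice bearing subcutaneous NCI-H522 xenografts started from tumor fragments kept by continuous in vivo passage. Mice were grouped once tumors reached about 75-200 mm3. Dosing was ip at 5-10 mL/kg in 22% ethanol, 38% PEG400, 40% 20 mM Na citrate pH 5.0. Deaths per group were recorded with maximum mean bodyweight loss.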

[6] = Toxicity in Crl:NU(NCr)-Foxn1 nu mouse xenografted with human LOX-IMVI cells assessed as maximum body weight loss at 30 mg/kg, ip qd administered for 7 consecutive days measured after 6 days post dose relative to control; format: organism-based; details: in vivo, 144 h; summary of the method: as §1
[7] = Toxicity in Crl:NU(NCr)-Foxn1 nu mouse xenografted with human Calu6 cells assessed as maximum body weight loss at 50 mg/kg, ip qd administered for 3 consecutive days followed by 2 days of rest for 4 cycles measured after 17 days post dose relative to control; format: organism-based; details: in vivo, 408 h; summary of the method: as §1
[8] = Toxicity in Crl:NU(NCr)-Foxn1 nu mouse xenografted with human NCI-H460 cells assessed as maximum body weight loss at 60 mg/kg, ip qd administered for 3 consecutive days followed by 2 days of rest for 3 cycles measured after 8 days post dose relative to control; format: organism-based; details: in vivo, 192 h; summary of the method: as §1
Calu-6 = experiment: Antitumor activity against human Calu6 cells xenografted in Crl:NU(NCr)-Foxn1 nu mouse assessed as tumor growth inhibition at 50 mg/kg, ip qd administered for 3 consecutive days followed by 2 days of rest for 4 cycles relative to control; format: functional; details: Calu-6, ip, 48 h, read-out: TGI; summary of the method: as §1
[9] = Toxicity in Crl:NU(NCr)-Foxn1 nu mouse xenografted with human Calu6 cells assessed as mortality at 50 mg/kg, ip qd administered for 3 consecutive days followed by 2 days of rest for 4 cycles; format: organism-based; details: in vivo, 48 h; summary of the method: as §2
[10] = Toxicity in Crl:NU(NCr)-Foxn1 nu mouse xenografted with human LOX-IMVI cells assessed as maximum body weight loss at 30 mg/kg, ip qd administered for 7 consecutive days measured after 5 days post dose relative to control; format: organism-based; details: in vivo, 120 h; summary of the method: as §1
[11] = Toxicity in Crl:NU(NCr)-Foxn1 nu mouse xenografted with human […] cells assessed as maximum body weight loss at 40 mg/kg, ip qd administered for 3 consecutive days followed by 2 days of rest for 3 cycles measured after 7 days post dose relative to control; format: organism-based; details: in vivo, 168 h; summary of the method: as §1
[12] = Toxicity in Crl:NU(NCr)-Foxn1 nu mouse xenografted with human LOX-IMVI cells assessed as mortality at 30 mg/kg, ip qd administered for 7 consecutive days; format: organism-based; details: in vivo; summary of the method: as §2
NCI-H460 [13] = experiment: Antitumor activity against human NCI-H460 cells xenografted in Crl:NU(NCr)-Foxn1 nu mouse assessed as tumor growth inhibition at 40 mg/kg, ip qd administered for 3 consecutive days followed by 2 days of rest for 3 cycles relative to control; format: functional; details: 48 h, read-out: TGI; summary of the method: as §1
M14 = experiment: Antiproliferative activity against human M14 cells after 72 hrs by CellTiter 96 aqueous nonradioactive cell proliferation assay; format: functional, cell-based; details: M14, 72 h; summary of the method: as §3
[14] = Toxicity in Crl:NU(NCr)-Foxn1 nu mouse xenografted with human […] cells assessed as maximum body weight loss at 50 mg/kg, ip qd administered for 3 consecutive days followed by 2 days of rest for 3 cycles measured after 7 days post dose relative to control; format: organism-based; details: in vivo, 168 h; summary of the method: as §1

## C=CC[C@H]1C[C@]2([C@H](C)Cc3cc(O)c(OC)cc3F)OCOC2=CC1=O
NCI-H522
  inhibition in vivo at 60 mg/kg: 82%
[1]
  Drug uptake: Active
[2]
  Activity: Non-Toxic
LOX IMVI
  inhibition in vivo at 30 mg/kg: 63%
HCT-15
  Ratio IC50: 14
[3]
  Activity: Non-Toxic
OVCAR-4
  IC50: 8 nM
NCI-H460 [4]
  IC50: 15 nM
[5]
  Activity: Non-Toxic
[6]
  Activity: 9%
[7]
  Activity: 4%
[8]
  Activity: 12%
Calu-6
  inhibition in vivo at 50 mg/kg: 76%
[9]
  Activity: Non-Toxic
[10]
  Activity: 9%
[11]
  Activity: 3%
[12]
  Activity: Non-Toxic
NCI-H460 [13]
  inhibition in vivo at 40 mg/kg: 71%
M14
  IC50: 17 nM
[14]
  Activity: 8%
